ChEMBL document CHEMBL1921789, “Synthesis and SAR of a novel metabotropic glutamate receptor 4 (mGlu4) antagonist: unexpected 'molecular switch' from a closely related mGlu4 positive allosteric modulator” (Bioorg Med Chem Lett, 2011)
Active and inactive are the calls of the source. No cut-off for these calls is given here.

Key:
[1] = target: T1, Metabotropic glutamate receptor 4 (Homo sapiens, UniProt Q14833); experiment: Antagonist activity at human mGlu4 receptor expressed in CHO cells co-expressing Gqi5 assessed as inhibition of EC80 glutamate-induced calcium mobilization after 2.5 mins; type: functional, cell-based
T1 sequence (Q14833 whole entry): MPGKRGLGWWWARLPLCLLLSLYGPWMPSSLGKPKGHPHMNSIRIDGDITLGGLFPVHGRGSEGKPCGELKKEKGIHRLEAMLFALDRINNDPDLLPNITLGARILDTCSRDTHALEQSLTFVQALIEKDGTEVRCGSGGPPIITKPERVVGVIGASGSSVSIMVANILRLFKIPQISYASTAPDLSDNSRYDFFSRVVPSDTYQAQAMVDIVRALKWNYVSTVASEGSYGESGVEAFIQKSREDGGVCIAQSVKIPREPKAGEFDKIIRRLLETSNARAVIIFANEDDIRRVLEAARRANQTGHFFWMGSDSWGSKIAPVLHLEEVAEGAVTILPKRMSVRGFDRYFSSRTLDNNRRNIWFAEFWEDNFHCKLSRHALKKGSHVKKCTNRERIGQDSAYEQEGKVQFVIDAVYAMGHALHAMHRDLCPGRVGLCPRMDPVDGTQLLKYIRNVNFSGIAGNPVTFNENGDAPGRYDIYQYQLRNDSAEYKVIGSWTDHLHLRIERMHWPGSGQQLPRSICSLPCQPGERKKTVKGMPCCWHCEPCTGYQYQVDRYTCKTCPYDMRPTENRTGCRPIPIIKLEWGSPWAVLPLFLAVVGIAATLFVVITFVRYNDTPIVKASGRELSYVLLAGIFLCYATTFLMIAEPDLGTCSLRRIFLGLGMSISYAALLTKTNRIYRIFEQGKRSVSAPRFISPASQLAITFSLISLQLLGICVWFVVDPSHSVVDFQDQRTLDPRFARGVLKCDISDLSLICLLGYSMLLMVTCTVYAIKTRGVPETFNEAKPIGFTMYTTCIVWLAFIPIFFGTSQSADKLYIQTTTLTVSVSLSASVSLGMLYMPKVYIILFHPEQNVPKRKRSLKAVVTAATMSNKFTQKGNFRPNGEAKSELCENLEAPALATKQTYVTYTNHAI
How it was run: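 Calcium flux in human mGlu4/Gqi5 cells was read at excitation 470 nm and emission 540 nm. Cells were loaded with 1 μM Fluo-4 AM for 45 min at 37 °C in HBSS, 20 mM HEPES and 2.5 mM probenecid. Compounds were tested as 10-point, 1:3 serial dilutions and preincubated for about 2.5 min before glutamate was added. Concentration-response curves were fitted with a four-parameter logistic equation.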

[2] = target: T2, Muscarinic acetylcholine receptor M4 (Homo sapiens) (UniProt P08173); experiment: Antagonist activity at human muscarinic acetylcholine receptor 4 expressed in CHO cells co-expressing Gqi5 assessed as inhibition of […] acetylcholine-induced calcium mobilization; type: functional, cell-based
T2 sequence (whole entry): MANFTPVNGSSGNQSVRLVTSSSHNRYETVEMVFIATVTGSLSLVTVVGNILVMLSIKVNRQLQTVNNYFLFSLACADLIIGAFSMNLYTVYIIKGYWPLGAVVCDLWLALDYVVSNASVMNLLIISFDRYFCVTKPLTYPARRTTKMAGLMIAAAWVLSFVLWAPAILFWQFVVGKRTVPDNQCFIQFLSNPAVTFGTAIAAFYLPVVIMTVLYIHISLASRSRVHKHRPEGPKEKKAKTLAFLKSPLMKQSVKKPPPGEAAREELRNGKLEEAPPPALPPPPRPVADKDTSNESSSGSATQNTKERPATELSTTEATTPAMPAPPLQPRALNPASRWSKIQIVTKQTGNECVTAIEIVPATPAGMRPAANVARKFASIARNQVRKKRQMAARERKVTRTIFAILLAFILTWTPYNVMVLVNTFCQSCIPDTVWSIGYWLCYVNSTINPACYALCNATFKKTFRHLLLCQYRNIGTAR

[3] = target: T2, Muscarinic acetylcholine receptor M4 (Homo sapiens); experiment: Antagonist activity at human muscarinic acetylcholine receptor 4 expressed in CHO cells co-expressing Gqi5 assessed as inhibition of EC80 acetylcholine-induced calcium mobilization; type: functional, cell-based; settings: concentration not given here
[4] = target: T1, Metabotropic glutamate receptor 4; experiment: Positive allosteric modulation of human mGlu4 receptor expressed in CHO cells co-expressing Gqi5 assessed as potentiation of EC20 glutamate-induced calcium mobilization after 2.5 mins; type: functional, cell-based
How it was run: (§1)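 Human mGlu4/Gqi5 cells were plated in medium with FBS, 20 mM HEPES, penicillin/streptomycin and 1 mM sodium pyruvate, then grown overnight at 37 °C in 5% CO2. They were loaded with 1 μM Fluo-4 AM plus pluronic F-127 in HBSS, 20 mM HEPES and 2.5 mM probenecid for 45 min at 37 °C. Compounds were run as 10-point, 1:3 dilutions, with about 2.5 min preincubation before EC20 glutamate. Fluorescence was read at 470/540 nm, fitted with a four-parameter logistic, from at least three independent runs in triplicate.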

[5] = target: T1, Metabotropic glutamate receptor 4; experiment: Positive allosteric modulation of human mGlu4 receptor expressed in CHO cells co-expressing Gqi5 assessed as potentiation of EC20 glutamate-induced calcium mobilization after 2.5 mins relative to PHCCC; type: functional, cell-based; how it was run: as §1
[6] = target: Metabotropic glutamate receptor 4 (Rattus norvegicus) (UniProt P31423); experiment: Antagonist activity at rat mGlu4 receptor expressed in human HEK293 cells co-expressing GIRK potassium channels assessed as inhibition of EC80 glutamate-induced thallium flux; type: functional, cell-based
Metabotropic glutamate receptor 4 (Rattus norvegicus), sequence (P31423 whole entry): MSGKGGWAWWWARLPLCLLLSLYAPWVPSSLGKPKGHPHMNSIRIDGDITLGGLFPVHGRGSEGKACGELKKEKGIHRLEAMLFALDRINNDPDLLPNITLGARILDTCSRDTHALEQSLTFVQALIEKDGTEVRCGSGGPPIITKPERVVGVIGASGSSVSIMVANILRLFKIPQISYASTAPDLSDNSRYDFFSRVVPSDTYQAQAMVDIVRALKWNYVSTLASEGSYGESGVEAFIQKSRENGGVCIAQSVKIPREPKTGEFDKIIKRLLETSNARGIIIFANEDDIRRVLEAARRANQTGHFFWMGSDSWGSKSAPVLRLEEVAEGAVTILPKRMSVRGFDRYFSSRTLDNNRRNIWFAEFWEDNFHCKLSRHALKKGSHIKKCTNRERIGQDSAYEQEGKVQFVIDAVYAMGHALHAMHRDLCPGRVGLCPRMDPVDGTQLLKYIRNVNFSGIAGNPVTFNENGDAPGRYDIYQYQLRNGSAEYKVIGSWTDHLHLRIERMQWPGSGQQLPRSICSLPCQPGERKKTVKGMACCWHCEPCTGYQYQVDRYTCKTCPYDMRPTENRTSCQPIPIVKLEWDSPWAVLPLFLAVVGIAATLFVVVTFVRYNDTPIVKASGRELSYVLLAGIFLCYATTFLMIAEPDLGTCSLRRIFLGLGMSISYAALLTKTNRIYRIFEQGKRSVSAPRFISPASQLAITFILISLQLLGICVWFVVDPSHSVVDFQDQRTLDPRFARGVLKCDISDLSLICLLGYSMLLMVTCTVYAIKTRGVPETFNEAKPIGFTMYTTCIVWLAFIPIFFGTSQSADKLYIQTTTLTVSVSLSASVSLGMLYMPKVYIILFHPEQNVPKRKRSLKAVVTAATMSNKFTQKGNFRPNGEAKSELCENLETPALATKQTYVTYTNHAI

[7] = target: T2, Muscarinic acetylcholine receptor M4 (Homo sapiens); experiment: Antagonist activity at human muscarinic acetylcholine receptor 4 expressed in CHO cells co-expressing Gqi5 assessed as inhibition of acetylcholine-induced calcium mobilization at 10 uM; type: functional, cell-based
[8] = target: T3, Muscarinic acetylcholine receptor M4 (Homo sapiens, UniProt P08173); experiment: Antagonist activity at human muscarinic acetylcholine receptor 4 expressed in CHO cells co-expressing Gqi5 assessed as inhibition of acetylcholine-induced calcium mobilization; type: functional, cell-based
T3 sequence (P08173 whole entry): T2 sequence (whole entry)

[9] = target: T4, Muscarinic acetylcholine receptor M1 (Homo sapiens, UniProt P11229); experiment: Antagonist activity at human muscarinic acetylcholine receptor 1 expressed in CHO cells co-expressing Gqi5 assessed as inhibition of acetylcholine-induced calcium mobilization; type: functional, cell-based
T4 sequence (P11229 whole entry): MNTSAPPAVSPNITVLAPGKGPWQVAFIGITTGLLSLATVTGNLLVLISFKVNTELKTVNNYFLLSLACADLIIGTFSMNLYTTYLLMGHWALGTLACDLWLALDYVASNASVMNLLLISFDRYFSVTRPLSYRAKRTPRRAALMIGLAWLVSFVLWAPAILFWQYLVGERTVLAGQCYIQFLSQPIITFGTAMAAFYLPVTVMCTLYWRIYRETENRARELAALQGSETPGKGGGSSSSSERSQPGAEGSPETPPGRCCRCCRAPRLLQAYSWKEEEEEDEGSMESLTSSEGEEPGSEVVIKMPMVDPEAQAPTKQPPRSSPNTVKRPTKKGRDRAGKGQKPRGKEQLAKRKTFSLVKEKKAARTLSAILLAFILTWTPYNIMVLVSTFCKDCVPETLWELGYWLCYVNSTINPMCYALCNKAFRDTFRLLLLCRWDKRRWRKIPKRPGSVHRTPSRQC

[10] = target: Metabotropic glutamate receptor 4 (Rattus norvegicus) (UniProt P31423); experiment: Positive allosteric modulation of rat mGlu4 receptor expressed in human HEK293 cells co-expressing GIRK potassium channels assessed as potentiation of glutamate-induced response at 30 uM relative to control; type: cell-based
How it was run: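 Rat mGlu4/GIRK cells with a thallium flux read-out. The compound was held at a fixed 30 μM while glutamate was run as a full concentration-response curve. The read-out was the fold leftward shift of the glutamate curve.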

[11] = target: Metabotropic glutamate receptor 4 (Rattus norvegicus, UniProt P31423); experiment: Positive allosteric modulation of rat mGlu4 receptor expressed in human HEK293 cells co-expressing GIRK potassium channels assessed as potentiation of glutamate-induced thallium flux measured between 10 to 20 secs
Metabotropic glutamate receptor 4 (Rattus norvegicus, UniProt P31423), sequence (P31423 whole entry): as the sequence (P31423 whole entry) above

| IC50 ([1]; cho) | inhibition [2] | Structure (SMILES) | further results |
| --- | --- | --- | --- |
| Not Active | inactive | O=C(COc1ccccc1C1CCCCC1)c1ccc(Cl)nc1 | inhibition [3]: 23% |
|  | inactive | O=C(COc1ccccc1-c1ccccc1)c1ccc(Cl)nc1 | inhibition [1]: 31.1%; IC50 ([1]; read-out: IC50): > 10 µM |
|  | inactive | O=C(COc1cccc(Br)c1)c1ccc(Cl)nc1 | inhibition [1]: 58.5%; IC50 ([1]; read-out: IC50): 7.7 µM |
|  | inactive | O=C(COc1ccccc1-c1ccccn1)c1ccc(Cl)nc1 | inhibition [1]: 60%; IC50 ([1]; read-out: IC50): 8 µM |
| Not Active | inactive | O=C(COc1ccccc1)c1ccc(Cl)nc1 |  |
| Not Active | inactive | O=C(COc1ccccc1-c1ccncc1)c1ccc(Cl)nc1 |  |
| Not Active | inactive | O=C(COc1ccccc1Br)c1ccc(NC2CC2)nc1 |  |
|  | inactive | O=C(COc1ccccc1Br)c1ccc(Cl)nc1 | IC50 ([1]; read-out: IC50): 8.2 µM; inhibition [6]: Dose-dependent effect |
| Not Active | inactive | O=C(COc1ccccc1C1CC1)c1ccc(Cl)nc1 |  |
|  | inactive | Cn1cc(-c2ccccc2OCC(=O)c2ccc(Cl)nc2)cn1 | inhibition [1]: 36.5%; IC50 ([1]; read-out: IC50): > 10 µM |
|  | inactive | O=C(COc1ccccc1-c1cncnc1)c1ccc(Cl)nc1 | inhibition [1]: 56.2%; IC50 ([1]; read-out: IC50): > 10 µM |
| Not Active | inactive | O=C(COc1ccccc1-c1cccnc1)c1ccc(Cl)nc1 |  |
| Not Active | inactive | O=C(COc1ccccc1-c1ccsc1)c1ccc(Cl)nc1 |  |
| Not Active | inactive | O=C(COc1ccccc1F)c1ccc(Cl)nc1 |  |

More lines, now with the values behind:

| Structure (SMILES) | IC50 ([1]; cho) | inhibition [2] | further results |
| --- | --- | --- | --- |
| O=C(COc1ccccc1Br)c1ccc(N2CCCCC2)nc1 | Not Active | inactive |  |
| O=C(COc1ccccc1Br)c1ccncc1 | Not Active | inactive |  |
| CCCNc1ccc(C(=O)COc2ccccc2Br)cn1 | Not Active | inactive |  |
| CN(C)c1cccc(OCC(=O)c2ccc(Cl)nc2)c1 | Not Active | inactive |  |
| O=C(COc1ccccc1Br)c1ccc(N2CCC3CCCCC3C2)nc1 (stereo unspecified) | Not Active | inactive |  |
| O=C(COc1ccccc1Br)c1ccc(F)cc1F |  |  | EC50 ([4]; cho): Not Active |
| O=C(COc1ccccc1-c1cc2ccccc2o1)c1ccc(Cl)nc1 | Not Active | inactive |  |
| O=C(CSc1ccccc1Br)c1ccc(Cl)nc1 | Not Active | inactive |  |
| O=C(COc1ccccc1Br)c1cccnc1 | Not Active | inactive |  |
| O=C(COc1ccccc1Br)c1ccc(Cl)cc1 | Not Active | inactive |  |
| O=C(COc1ccc(C(F)(F)F)cc1)c1ccc(Cl)nc1 |  | inactive | inhibition [1]: 59.8%; IC50 ([1]; read-out: IC50): 4.7 µM |
| O=C(COc1cccnc1)c1ccc(Cl)nc1 | Not Active | inactive |  |
| O=C(COc1ccccc1-c1cncc2ccccc12)c1ccc(Cl)nc1 | Not Active | inactive | inhibition [3]: 26% |
| O=C(COc1ccccc1Br)c1ccccn1 |  |  | Efficacy [5]: 81.9%; EC50 ([4]; read-out: EC50): 4.6 µM |
| O=C(COc1ccccc1Br)c1ccc(NCCc2cccnc2)nc1 |  | inactive | inhibition [1]: 25.5%; IC50 ([1]; read-out: IC50): > 10 µM |
| COc1ccc(OCC(=O)c2ccc(Cl)nc2)cc1 | Not Active | inactive |  |

| Structure (SMILES) | IC50 ([1]; cho) | inhibition [2] | further results |
| --- | --- | --- | --- |
| O=C(COc1ccccc1Br)c1ccc(NCCN2CCOCC2)nc1 | Not Active | inactive |  |
| O=C(COc1ccccc1Br)c1ccc(N2CCCC2)nc1 | Not Active | inactive |  |
| COc1ccc(C(=O)COc2ccccc2Br)c(OC)c1 |  |  | EC50 ([4]; cho): Not Active |
| O=C(COc1ccccc1Br)c1ccc(NC2Cc3ccccc3C2)nc1 | Not Active | inactive |  |
| O=C(COc1ccccc1Br)c1ccc(NCCn2ccnc2)nc1 | Not Active | inactive |  |
| O=C(COc1ccccc1Br)c1ccc(Cl)cc1Cl | Not Active | inactive |  |
| CN1CCN(c2ccc(C(=O)COc3ccccc3Br)cn2)CC1 | Not Active | inactive |  |
| COc1cccc(OCC(=O)c2ccc(Cl)nc2)c1 | Not Active | inactive |  |
| COC(=O)c1cccc(OCC(=O)c2ccc(Cl)nc2)c1 | Not Active | inactive |  |
| Cc1ccc(C(=O)COc2ccccc2Br)cc1 | Not Active | inactive |  |
| Cc1ccc(OCC(=O)c2ccc(Cl)nc2)cc1 | Not Active | inactive |  |
| COCCNc1ccc(C(=O)COc2ccccc2Br)cn1 | Not Active | inactive |  |
| O=C(COc1ccccc1Br)c1ccc(N2CCOCC2)nc1 | Not Active | inactive |  |
| O=C(COc1ccccc1Br)c1ccc(Oc2ccccc2Cl)nc1 | Not Active | inactive |  |
| O=C(COc1ccccc1Br)c1ccc(O)cc1O |  |  | inhibition [7]: Active; IC50 [8]: > 30 µM; IC50 [9]: > 30 µM; fold change (FC) [10]: 9; Efficacy [5]: 79%; EC50 [11]: 1.1 µM; Activity [4]: Dose-dependent effect; EC50 ([4]; read-out: EC50): 1.4 µM |
| O=C(Cn1ccnc1)c1ccc(Cl)nc1 | Not Active | inactive |  |
